# Assay outcomes: PubChem BioAssay, several laboratories
# Only some compounds are listed: those with a hit (about 2.9% of all), similar ones and a draw of the others.
# SKBR3 24h inh: SK-BR-3 proliferation inhibitors | 41,000 compounds, 0.47% hits | viability, % at 10 µM | SK-BR-3 viability, CellTiter-Glo ATP luminescence, 24 h; hits give low values;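 active = viability at or below the median of all test compounds minus 3 SD, in both replicates if run twice, cut at about 45% in these data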
# HTR1A agonist: activates the human 5-HT1a serotonin receptor; 65,000 compounds, 0.56% hits; P08908; CHO 5-HT1a Ga15 NFAT-bla reporter, FRET ratio; 0% basal, 100% maximal reference agonist; activation, % at 10 µM;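 active = activation above the screen-wide mean activation plus 3 SD, cut at about 19% in these data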
# 5HT1a antag: blocks the human serotonin 5-HT1a receptor; AID 612; P08908; inhibition, % at 10 µM; CHO 5-HT1a Ga15 NFAT-bla reporter, antagonist mode; 62,000 compounds, 0.68% hits;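 active = inhibition above the mean of all tested compounds plus 3 SD, cut at about 43% in these data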;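 also: receptor stimulated by 5-CT agonist at 100 nM near EC80; beta-lactamase reporter measured by ratiometric fluorescence of a cleavable substrate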
# 5HT1E ag: activates the human 5-HT1E serotonin receptor; P28566; CHO 5-HT1E Ga15 NFAT-bla reporter, FRET; 0% DMSO wells, 100% control agonist wells; activation, % at 6 µM; 65,000 compounds, 0.69% hits;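 active = activation above a set limit, the screen-wide mean activation plus 3 SD, cut at about 8.5% in these data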
# Target sequence (P28566 whole entry, looked up): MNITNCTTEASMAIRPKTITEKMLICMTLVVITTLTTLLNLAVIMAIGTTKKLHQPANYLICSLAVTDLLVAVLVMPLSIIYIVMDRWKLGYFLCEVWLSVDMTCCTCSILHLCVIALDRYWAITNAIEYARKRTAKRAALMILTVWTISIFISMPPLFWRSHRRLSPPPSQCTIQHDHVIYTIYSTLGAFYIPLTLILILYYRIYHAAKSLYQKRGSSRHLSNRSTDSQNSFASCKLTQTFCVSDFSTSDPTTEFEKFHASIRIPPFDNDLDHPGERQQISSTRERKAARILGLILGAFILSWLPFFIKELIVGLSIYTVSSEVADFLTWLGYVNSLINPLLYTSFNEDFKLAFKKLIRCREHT
# HTR1E antagonist: antagonists of human 5-HT1E serotonin receptor; 65,000 compounds, 0.99% hits; AID 571; P28566; CHO 5-HT1E Ga15 NFAT-bla reporter, FRET, antagonist; inhibition, % at 6 µM;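 active = inhibition above a set limit, the mean inhibition across every tested compound plus 3 SD, cut at about 29% in these data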;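 also: signal is the 460 over 535 nm emission ratio of beta-lactamase substrate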
# HEK293 NFkB inh: lowers PMA/ionomycin-induced NF-kB signal in HEK293 cells | HEK-293 NF-kB luciferase reporter, luminescence | inhibition, % at 3 µM | 62,000 compounds, 0.21% hits;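 active = inhibition above the mean of all tested compounds plus 3 SD, cut at about 40% in these data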
#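 Reagent: PMA plus ionomycin mix as NF-kB-activating stimulus. Assay system: NF-kB luciferase reporter HEK-293 cells. Technique: luminescence from luciferase substrate reagent. Incubation: 1 h compound pre-incubation, 16 h PMA/ionomycin at 37 °C. Benchmarks: DMSO only as uninhibited control, 10 µM reference inhibitor as full inhibition. Repeats: tested once.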
# Numbers stand for hits; . = inactive; / = no result shown.
SMILES,SKBR3 24h inh,HTR1A agonist,5HT1a antag,5HT1E ag,HTR1E antagonist,HEK293 NFkB inh
Cc1nn(-c2ccccc2)c2sc(C(=O)C(C#N)c3ccccn3)cc12 (stereo not drawn),/,.,.,.,.,.
COc1ccc(C2CC(C(F)(F)F)n3nc(C(=O)NCCN4CCOCC4)cc3N2)cc1 (stereo not drawn),.,36,.,.,.,.
CCOC(=O)CSc1nnc(CNC(=O)c2ccc(OC)cc2)n1C1CCCCC1,/,.,.,.,.,.
N#Cc1cc2c(=O)n3ccccc3nc2n(Cc2cccnc2)c1=O,.,37.0,.,.,.,.
C/C(N)=C(/C#N)C(=O)CSc1nnnn1-c1ccc(C)cc1,/,.,.,.,.,.
O=C(NCc1cccs1)C1CCN(c2ccc(S(=O)(=O)N3CCOCC3)cc2Cl)CC1,.,.,.,.,40.4,.
CN(C)c1ccc(-c2nn3c(-c4ccccc4Cl)nnc3s2)cc1,.,.,45,.,75,.
c1ccc(-c2cc3c(ccc4nonc43)nn2)cc1,/,.,.,.,.,.
Cc1cc2c(=O)n(CC(=O)NCC(=O)N3CCN(Cc4ccccc4)CC3)cnc2s1,/,.,.,.,.,.
CCOc1cc(-c2c(C#N)c(N)nc3c2CCCC3)ccc1O,.,.,.,.,.,.
c1ccc(-c2nc(NC3CC3)nc(-n3ccnc3)n2)cc1,/,.,.,.,29,.
Cc1cccc(-c2cc3nc4c(c(N5CCC6(CC5)OCCO6)n3n2)CCCC4)c1,.,.,.,.,.,.
COC(=O)c1ccc(Cn2cnc3c(cnn3-c3ccc(Cl)cc3)c2=O)o1,/,.,.,.,.,.
CN(C)CCNC(=O)C(C(=O)c1ccc(F)cc1)n1ccccc1=O (stereo not drawn),.,120,.,.,.,.
Cc1cccn2c(=O)c3cc(C#N)c(=O)n(Cc4cccnc4)c3nc12,.,.,.,.,.,.
Cc1occc1-c1nnc(SCC(=O)c2cc3ccccc3oc2=O)o1,.,.,.,.,.,.
COC(=O)/C=C/S(=O)(=O)c1ccc(NC(C)=O)cc1,2.1,.,81.6,.,66.7,.
COc1ccc(OC)c(S(=O)(=O)N2CCC(C(=O)N3CCc4ccccc4C3)CC2)c1,.,.,.,.,.,.
CCn1c2ccccc2c2nc3cc(S(=O)(=O)N4CCOCC4)ccc3nc21,/,.,.,.,49.8,.
COc1ccc(C2=Nn3c(nnc3-c3ccccc3)SC2)cc1OC,.,.,/,.,48.5,/
COc1cc2cc(C(c3nnnn3C3CCCCC3)N(C)C3CCCCC3)c(=O)[nH]c2cc1OC (stereo not drawn),.,.,.,.,.,.
Cc1ccc(-c2nnc3n2N=C(c2ccccc2Br)CS3)cc1,.,.,.,.,32.2,.
CCCn1c(N2CCN(CC(=O)c3c[nH]c4ccccc34)CC2)nc2c1c(=O)[nH]c(=O)n2C,.,.,.,.,.,.
CN(C)c1ccc(-c2nn3c(-c4ccncc4)nnc3s2)cc1,.,.,.,.,.,.
CN1C(=O)CC(N2CCN(CCN=CC3=C(O)CC(C)(C)CC3=O)CC2)C1=O (stereo not drawn),.,.,55,.,.,.
SMILES,SKBR3 24h inh,HTR1A agonist,5HT1a antag,5HT1E ag,HTR1E antagonist,HEK293 NFkB inh
CCCSCCCNC(=O)c1cc2c(s1)CS(=O)(=O)C2,/,.,.,.,.,.
COc1ccccc1-c1cc(C(F)(F)F)nc(S(=O)(=O)CCCC(=O)Nc2cc(C)on2)n1,.,.,.,.,46,.
COCc1cc(C)nc(SCC(=O)Nc2ccc3c(c2)OCO3)c1C#N,.,.,.,.,.,.
CC(CN1CCCC1)OC(=O)COc1ccccc1 (stereo not drawn),/,.,.,.,.,.
COc1ccccc1OCCCn1c(=O)oc2ccc(C)cc21,/,.,.,.,.,.
O=C(Nc1ccc2c(c1)OCCO2)C1CCCN1S(=O)(=O)c1cccc2cccnc12 (stereo not drawn),/,75.4,.,.,.,.
Nc1nc2ccc(N3CCOCC3)cc2s1,.,.,.,.,.,.
COc1ccc(-c2cc(-c3cccs3)c(C#N)c(SCC(=O)NCc3ccco3)n2)cc1,.,.,.,.,31.6,.
OC1CCCN(c2c3c(nc4cc(-c5cccc(Cl)c5)nn24)CCC3)C1 (stereo not drawn),/,.,.,.,38.2,.
COc1cc(OC)cc(C(=O)N2c3ccc(F)cc3CCC2C)c1 (stereo not drawn),/,.,.,26,.,.
CC(NC(=O)C(CC(=O)OC(C)(C)C)NC(=O)OC(C)(C)C)C(N)=O (stereo not drawn),.,.,.,.,.,.
CCOC(=O)c1cnc2nc[nH]n2c1=O,/,.,.,.,.,.
CCCCP(=O)(CCCC)c1ccccc1C(=O)O,/,252,.,.,.,.
O=C(O)C1(c2cccc(Cl)c2)CCC1,.,.,.,.,.,.
C=C(C)CSc1nnc(-c2ccccc2)n1N,/,.,.,41.5,.,.
CC(=O)c1cccc(NC(=O)CCNS(=O)(=O)c2cccc3nsnc23)c1,.,.,.,.,.,.
CS(=O)(=O)N(CC(=O)NCc1ccco1)c1ccc(Cl)c(C(F)(F)F)c1,.,.,.,.,.,.
O=C1NCCN1Cc1cccc(Cl)c1,/,28,.,.,.,.
O=C(CN1CCOCC1)N1CCN(C(=O)CN2CCOCC2)CC1,.,.,.,.,.,.
O=C1NCCCC2c3cc(O)c4ccccc4c3OC12N1CCCCC1 (stereo not drawn),5.1,.,.,.,.,.
CCC12CCCN3CCC4(C(=C(C(=O)OC)C1)Nc1ccccc14)C32 (stereo not drawn),/,.,.,.,.,.
Cc1noc(/C=C/c2ccco2)c1S(=O)(=O)N1CCC(C(=O)N2CCc3ccccc3C2)CC1,.,.,.,.,.,.
COc1ccc(Oc2ccc(S(=O)(=O)N3CCCCC3)cc2S(=O)(=O)N2CCCCC2)cc1,.,.,.,.,.,.
Cn1c(-c2c(N)n(C3CCCC3)c3nc4ccccc4nc23)nc2ccccc21,.,.,77.0,.,76.8,.
Cc1ccc(Oc2ccccc2)c(NC=O)c1,36,.,.,.,.,.
CC1(C)NC(=O)N(CC(O)CN2C(=O)NC(C)(C)C2=O)C1=O,42.9,.,.,.,.,.
COc1cc(OC)nc(NC(=O)COC(=O)C2CCCCC2)n1,/,91,.,.,.,.
N#Cc1c(N2CCCCC2)nc(N2CCCCC2)c2c1CCN(Cc1ccccc1)C2,.,.,/,.,.,/
